The nature of data set [1]: Inhibition of DNA oligonucleotide binding to HCV NS3 helicase. Also noted: species or system Hepacivirus hominis. In outline: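 Compounds run in duplicate two-fold series from 1 mM to 0.78 µM; normalised to no-inhibitor and no-enzyme controls; IC50 by variable Hill-slope dose-response fit.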
A short description of data set [2]: Inhibition of HCV NS3 helicase ATP hydrolysis activity in presence of poly(U) RNA. Also on record: species or system Hepacivirus hominis. In outline:
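ATPase run with RNA: 25 mM MOPS pH 6.5, 1.25 mM MgCl2, 15 µM poly(U), 6 nM NS3h, 5 µg/mL BSA, 0.001% Tween 20. Duplicate two-fold compound series from 1 mM to 0.78 µM; normalised to no-inhibitor and no-enzyme controls; IC50 from variable Hill-slope fit. A separate poly(U) titration gave K_RNA, fit assuming unchanged Vmax.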

Data set [3] is described as follows: Inhibition of HCV NS3 helicase DNA unwinding activity using fluorescent DNA substrate by molecular beacon assay. Also noted: species or system Hepacivirus hominis. Put shortly: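 Molecular beacon unwinding reaction: 25 mM MOPS pH 6.5, 1.25 mM MgCl2, 5% DMSO, 5 µg/ml BSA, 0.01% Tween20, 0.05 mM DTT, 5 nM fluorescent DNA substrate, 12.5 nM NS3h, 1 mM ATP. Duplicate two-fold dilutions spanned 1 mM to 0.78 µM. Data normalised to no-inhibitor and no-enzyme controls; IC50 from variable-slope Hill fit.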

The nature of data set [4]: Cytotoxicity against human HuH5.2 cells assessed as reduction in cell viability after 72 hrs by MTS assay. It counts as cell-based, Huh-5-2. Put shortly: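 Huh 5-2 cells carrying the genotype 1b I389luc-ubi-neo/NS3-3'/5.1 replicon were seeded at 6 500 cells/well in medium without Geneticin one day ahead. Compounds (DMSO stock) were added as 1:5 four-step or 1:2 eight-step dilutions for 72 h at 37 °C.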

A short description of data set [5]: Selectivity index, ratio of CC50 for human HuH5.2 cells to EC50 for HCV genotype 1b infected in human HuH5.2 cells with persistent I389luc-ubi-neo/NS3-3'/5.1 replicon.
Data set [6] deals with Hepatitis C virus. Kind of data set: Antiviral activity against HCV genotype 1b infected in human HuH5.2 cells with persistent I389luc-ubi-neo/NS3-3'/5.1 replicon after 72 hrs by luciferase reporter gene assay. It counts as functional, cell-based, Hepacivirus hominis. To be noted: Huh-5-2, 72 h. In outline:
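Huh 5-2 cells carrying the genotype 1b I389luc-ubi-neo/NS3-3'/5.1 replicon were seeded at 6 500 cells/well in Geneticin-free DMEM/10% FCS and left overnight. Compounds from DMSO stocks were added in a four-step 1-to-5 series for the first screen or an eight-step 1-to-2 series for dose-response curves, then 72 h at 37 °C. Luciferase luminescence after lysis, as % of untreated controls, gave EC50; mean of ≥2 experiments.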
On the technique in general: In antiviral work, replicon cells carry a viral genome segment that copies itself.

Data set [7] deals with Hepacivirus hominis. The data set can be described thus: Selectivity ratio of inhibition of DNA oligonucleotide binding to HCV NS3 helicase to inhibition of HCV NS3 helicase ATP hydrolysis activity.
Data set [8] in a line: Binding affinity to HCV genotype 2A JFH1 protease domain truncated NS3 helicase by fluorescence assay. Also on record: species or system Hepatitis C virus JFH-1. Put shortly: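 Intrinsic tryptophan fluorescence titration (ex 280 nm, em 340 nm) of NS3h, the JFH1 genotype 2a NS3 helicase domain without protease, at 100 nM, with compound alone as reference. Intensities corrected for dilution and inner-filter effects, then globally fit to a quadratic binding equation for Kd.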

The subject of data set [9] is Hepacivirus hominis. The data set can be described thus: Inhibition of HCV NS3 helicase ATP hydrolysis activity at 1 mM in absence of poly(U) RNA.

Active and inactive are the calls of the source. The calls are words filed in the database; no cut-off is given here.

Take `O=C(CCNS(=O)(=O)c1ccc(Cl)cc1)N1CCN(C(=O)CCNS(=O)(=O)c2ccc(Cl)cc2)CC1`: the IC50 in data set [1], in data set [2] and in [3] was more than 1000 µM in each case. Also, the CC50 at 72 h in data set [4] is more than 86.6 µM.

Take `CC(C)(C)c1ccc(S(=O)(=O)NCCCN2CCN(CCCNS(=O)(=O)c3ccc(C(C)(C)C)cc3)CC2)cc1`: the IC50 in data set [1] was more than 1000 µM; in [2], 590 µM; in [3], 310 µM. Moreover, the CC50 at 72 h in [4] came out at 97.2 µM. For the same compound, in [5], the “Ratio CC50/EC50” value is 11.2. Further, a half-maximal response in data set [6] (EC50) required 8.7 µM. For the same compound, in [6], the 90% effect level (EC90) was put at 42.9 µM.

`O=S(=O)(NCCCN1CCN(CCCNS(=O)(=O)c2ccc(Cl)cc2)CC1)c1ccc(Cl)cc1`: the IC50 in data set [1], in [2] and in data set [3] was more than 1000 µM in each case. The CC50 at 72 h in data set [4] is more than 182 µM. In addition, the “Ratio CC50/EC50” value in [5] is >13.2 - 14. In addition, the EC50 in data set [6] fell in the range of 13 to 13.8 µM.

`CC(C)(C)c1ccc(S(=O)(=O)NCCCN2CCN(CCCNS(=O)(=O)c3ccc(-c4ccccc4)cc3)CC2)cc1`: in data set [7], the Selectivity ratio stood at 10. The IC50 turned out to be 200 µM in [1], 21 µM in [2] and 90 µM in [3]. For the same compound, the CC50 at 72 h in data set [4] is 4.78 µM. In data set [8], binding was put at a Kd of 0.57 µM. Also, the inhibition entry in data set [9] is “inactive”. Besides, in [5], the “Ratio CC50/EC50” value is 3.7. Besides, in data set [6], the response was half-maximal at 1.3 µM (EC50). The compound also returned an EC90 in [6] of 3.05 µM.

For the compound `O=S(=O)(NCCCN1CCN(CCCNS(=O)(=O)c2cccc3cccnc23)CC1)c1cccc2cccnc12`, the IC50 in [3] is more than 1000 µM. For the same compound, the CC50 at 72 h in [4] was more than 172 µM. Moreover, in [5], the “Ratio CC50/EC50” value was more than 4. In data set [6], this compound came in with an EC50 of 42.5 µM and an EC90 of more than 172 µM.

`CC(C)(C)c1ccc(S(=O)(=O)NCCCN2CCN(CCCNS(=O)(=O)c3ccc(Cl)cc3)CC2)cc1`: half-maximal inhibition in data set [3] (IC50) required 310 µM. Also, in [4], the CC50 at 72 h was 8.77 µM. For the same compound, the “Ratio CC50/EC50” value in data set [5] is on record as 4. In [6], the EC50 was 2.21 µM and the EC90 was determined as 4.96 µM.

`O=S(=O)(NCCN1CCN(CCNS(=O)(=O)c2ccc3ccccc3c2)CC1)c1ccc2ccccc2c1` had an IC50 in data set [3] of 690 µM. In addition, the CC50 at 72 h in data set [4] was more than 90.5 µM. Further, the “Ratio CC50/EC50” value in [5] is listed as more than 8.5. The compound further had an EC50 in data set [6] of 10.6 µM.

For the compound `O=S(=O)(NCCCN1CCN(CCCNS(=O)(=O)c2ccc(C(F)(F)F)cc2)CC1)c1ccc(C(F)(F)F)cc1`, the IC50 in data set [3] is more than 1000 µM. Further, the CC50 at 72 h in data set [4] is more than 162 µM. Moreover, the “Ratio CC50/EC50” value in [5] is more than 25. In [6], it took 6.5 µM to reach a half-maximal effect (EC50).

Compound `CC(C)(C)c1ccc(S(=O)(=O)NCCCN2CCN(C(=O)CCNS(=O)(=O)c3ccc(C(C)(C)C)cc3)CC2)cc1` came in with an IC50 in data set [3] of more than 1000 µM. Besides, in data set [4], the CC50 at 72 h amounted to 20.8 µM. Moreover, in data set [5], the “Ratio CC50/EC50” value came out at 5.4. Besides, the EC50 in [6] turned out to be 3.84 µM.

With `O=S(=O)(NCCCN1CCN(CCCNS(=O)(=O)c2ccc(-c3ccccc3)cc2)CC1)c1ccccc1`, in data set [3], the IC50 is more than 1000 µM. Further, the CC50 at 72 h in [4] amounted to 14 µM. In addition, in [5], the “Ratio CC50/EC50” value came to 3.5. This compound returned an EC50 in data set [6] of 4 µM.

In turn, `CC(C)(C)c1ccc(S(=O)(=O)NCCCN2CCN(CCCNS(=O)(=O)c3ccc(C(F)(F)F)cc3)CC2)cc1` yielded an IC50 in data set [3] of more than 1000 µM. In addition, in [4], the CC50 at 72 h is 28.7 µM. Further, in [5], the “Ratio CC50/EC50” value came to 4.3. In data set [6], this compound yielded an EC50 of 6.62 µM and an EC90 of 13.8 µM.

A word on the IC50: it is the concentration that gives 50% inhibition. By CC50 is commonly meant the concentration that lowers cell viability or growth by half. What is called EC50 is the concentration at which the effect is half-maximal. High values mean a less potent agent, low ones a more potent agent. One may read the EC90 as the concentration at which the effect reaches the 90% level. Low readings indicate greater potency, high ones weaker potency. The Kd is the concentration at which binding is half-saturated.

For the origin of these results see ChEMBL document CHEMBL4041513, “In silico identification, design and synthesis of novel piperazine-based antiviral agents targeting the hepatitis C virus helicase” (Eur J Med Chem, 2017).
